Compound activity: PubChem BioAssay, Sanford-Burnham Center for Chemical Genomics
Most compounds without a hit are left out; they make up all but 1.6% or so of the library.
TRAIL sens C8: sensitizes caspase-8 expressing cells to TRAIL. NB7+C8 cells + TRAIL, ATPlite viability luminescence. inhibition (viability loss, TRAIL sensitization), % at 10 µM. 1% of 360,000 active;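 active means compounds causing at least 50% loss of cell viability in the single-dose screen, relative to plate controls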
FLuc inh counter: counter-screen for luciferase assay inhibitors: firefly luciferase inhibition | ATPLite firefly luciferase biochemical luminescence, 10 min | inhibition, % at 10 µM | 1.5% of 200,000 active | AID 1006;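 active means inhibition above about 50% when tested at 10 µM, limit read from the data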
Target sequence (P08659 whole entry, looked up): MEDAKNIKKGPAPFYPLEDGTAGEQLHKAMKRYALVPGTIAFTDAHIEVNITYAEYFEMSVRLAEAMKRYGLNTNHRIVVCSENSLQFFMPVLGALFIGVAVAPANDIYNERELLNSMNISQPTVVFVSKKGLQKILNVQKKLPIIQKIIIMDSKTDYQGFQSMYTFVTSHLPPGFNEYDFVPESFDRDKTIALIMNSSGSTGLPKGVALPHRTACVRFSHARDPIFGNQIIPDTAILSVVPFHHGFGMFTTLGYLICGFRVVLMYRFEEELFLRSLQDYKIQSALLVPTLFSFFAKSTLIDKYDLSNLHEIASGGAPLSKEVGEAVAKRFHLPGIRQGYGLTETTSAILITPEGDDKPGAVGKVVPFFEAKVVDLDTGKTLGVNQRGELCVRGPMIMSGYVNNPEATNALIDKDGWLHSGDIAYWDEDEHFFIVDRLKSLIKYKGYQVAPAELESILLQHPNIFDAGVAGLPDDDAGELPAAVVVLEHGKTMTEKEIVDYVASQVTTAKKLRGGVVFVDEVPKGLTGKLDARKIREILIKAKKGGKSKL
PPC-1+TRAIL kill: PPC-1 cancer cell killing with TRAIL present; PPC-1 cells + TRAIL, ATPLite viability luminescence; cell killing (% activity), % at 4 µM or 5 µM; 0.41% of 220,000 active;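 active means cell killing above 50% in the first pass at 4 µM, then a duplicate retest at 5 µM averaging 50% or more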;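 further: plate controls were cells with TRAIL plus DMSO for no effect and medium-only wells lacking cells for full effect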
FLuc act counter: affects firefly luciferase, flagging false hits in luciferase stimulation screens; ATPlite luciferase biochemical, luminescence, 10 min; 0 = ATP-free wells, 1 = DMSO control; activation factor at 10 µM; 200,000 tested, under 10 active; AID 1027;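 active means luciferase activation factor, scaled between plate controls, of at least 2 with compound at 10 µM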
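assay system = Luciferase/luciferin detection reagent, cell-free biochemical luciferase assay | also added = ATP substrate | times = 10 min post-reagent at room temperature | measured by = luminescence from luciferase reaction | measure = luciferase activation, seen as luminescence increase over controls | benchmarks = low control with PBS replacing ATP, high control enzyme plus ATP without compound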
An asterisk follows results filed as active; . = not tested or not shown; ! = not active in a repeat.

SMILES | TRAIL sens C8 | FLuc inh counter | PPC-1+TRAIL kill | FLuc act counter
CCN(C(=O)CCCCC(=O)N(CC)c1ccccc1)c1ccccc1 | -7.4 | . | . | .
CC(C)CC(N)c1csc(NC(=O)Nc2ccccc2Cc2ccccc2)n1 (configuration not stated) | 23.9 | . | . | .
O=C(/C=C/Sc1ccccc1)c1ccc(Cl)cc1 | 16.6 | 60.8* | 22.6 | 0.4
CC1=C(C(=O)Nc2ccc(CC(=O)NCc3ccccc3C)cc2)SCCO1 | 38.6 | . | . | .
O=C(CCN1C(=O)c2ccccc2C1=O)Nc1ccc(-c2nc3ccccc3s2)cc1 | 68.7* | 11.0 | 1.2 | 0.9
CCS(=O)(=O)c1ccc(N=Nc2ccc(O)c3ncccc23)c(OC)c1 | 70.0* | 9.6 | -11.1 | 0.9
O=C(Nc1ccc(Br)cc1F)c1ccc2c(c1)OCCO2 | 53.6* | . | . | .
O=C(/C=C/c1ccco1)Oc1cc(Br)cc(/C=N/NC(=O)c2ccccc2O)c1 | 43.7 | -0.3 | 51.7* | 1
Fc1ccccc1CSc1ccc(-c2ccco2)nn1 | 40.3 | 78.4* | 16.1 | 0.2
Cc1ccc(-c2nc3[nH]c(=O)cc(NC(=O)c4cccs4)n3n2)cc1 | 19.7 | . | 5.1 | .
COc1ccc(-c2csc(NCc3ccco3)n2)cc1 | 16.8 | 71.9* | 22.7 | 0.3
CCN1/C(=C/C=C/c2oc3ccc(-c4ccccc4)cc3[n+]2CC)Oc2ccc(-c3ccccc3)cc21 | 79.3* | -1.8 | 57.0* | 1
COc1ccc(N2CC(C(=O)Nc3ccccc3C(=O)NCc3ccco3)CC2=O)cc1 (configuration not stated) | -8.4 | -4.4 | 21.8 | 1
Cn1c(/C=C/c2ccccc2)nc2ccccc2c1=O | -8.4 | . | . | .
CCOc1ccc(C(=O)Nc2cccc(-c3ccc(N4CCOCC4)nn3)c2)cc1OCC | 44.2 | . | . | .
Nc1c2c(nc3ccccc13)CCCC2 | -4.4 | -7.7 | 2.6 | 1.1
CC1(C)CC2(C)CC(=O)C1C(C(=O)O)C2C(=O)O (configuration not stated) | -8.8 | . | . | .
Cc1ccccc1Cn1nnc2c1C(=O)c1ccccc1C2=O | 51.5* | . | . | .
CC(=O)Nc1ccc(S(=O)(=O)NCCC(=O)NNC(=O)c2ccccc2O)cc1 | 2.8 | . | . | .
CCNC(=S)NNC(=O)c1cc(-c2ccccc2C)nc2ccccc12 | 5.3 | 1.6 | -0.7 | 1
O=C(c1cc(-c2ccc(F)cc2)on1)N1CCCC1 | 36.4 | 63.8* | 32.3 | 0.4
COc1ccccc1NS(=O)(=O)c1ccc(C(=O)NCC(c2cccs2)N2CCOCC2)cc1 (configuration not stated) | -11.8 | . | . | .
COc1ccc(C(=O)CC(=O)c2ccccc2O)cc1 | 5.0 | . | . | .
COc1ccc(CNC(=O)CN(C(=O)c2snc(C(N)=O)c2N)c2ccc(OC)c(OC)c2)cc1 | -12.1 | . | . | .
O=C(Nc1ccc(N2CCCCC2)cc1)c1ccc2c(c1)OCCO2 | 35.7 | 64.8* | 37.6 | 0.4
SMILES | TRAIL sens C8 | FLuc inh counter | PPC-1+TRAIL kill | FLuc act counter
Cc1ccc(C(=O)Nc2ncc(Cc3ccc(F)cc3)s2)o1 | 25.4 | 62.0* | 32.8 | 0.4
S=C1Cc2ccccc2N1 | 59.8* | . | 22.5 | .
O=C(Nc1ccc(C(=O)O)cc1)/C(=C\C=C\c1ccccc1)NC(=O)c1cccc(Br)c1 | 0.0 | 1.1 | 18.3 | 1
CSc1ccccc1C(=O)NCc1ccc(S(N)(=O)=O)cc1 | -0.5 | -6.1 | 15.6 | 1.1
COc1cc(C(=O)O/N=C(\N)c2ccccn2)cc(OC)c1OC | -14.7 | . | -0.8 | .
COc1cccc(CNC(=O)COC(=O)C2CC3CCCC(C2)C3=O)c1 (configuration not stated) | 3.4 | . | . | .
C/C(=N\OC(=O)c1ccc(Br)cc1)c1ccccn1 | -8.4 | 79.7* | 26.9 | 0.2
O=C1/C(=N\S(=O)(=O)c2cccs2)C([n+]2ccc(CCCc3ccccc3)cc2)=C([O-])c2ccccc21 | 3.2 | . | 17.0 | .
CCCSc1cc(NCCOC(=O)CCC)c([N+](=O)[O-])c2nonc12 | -4.9 | -5.1 | 11.1 | 1.1
O=C(CN1C(=O)NC(Cc2ccccc2)C1=O)Nc1ccc(F)c(Cl)c1 (configuration not stated) | -10.0 | . | . | .
Cc1c(C(=O)NCC2CCCO2)oc2ccc3c(c12)C(=O)CC(C)(C)O3 (configuration not stated) | 40.6 | 67.0* | 37.6 | 0.3
COCCn1c(C)cc(C(=O)COC(=O)c2ccc(Cl)c(S(N)(=O)=O)c2)c1C | 61.6* | . | . | .
O=C(O)c1cn(Cc2ccccc2)nc1-c1cccnc1 | 0.0 | -7.1 | 19.2 | 1.1
Cc1nc(-c2ccccc2)sc1-c1ccnn1C | 29.4 | 56.7* | 6.8 | 0.4
CCN(CC)c1c(C)nc2ccc(C(=O)NCc3ccc4c(c3)OCO4)cn12 | 1.0 | . | . | .
CCc1nc(N)nc(N)c1-c1ccc(Cl)cc1 | 81.3* | -8.4 | 24.0 | 1.1
O=C(N/N=C/c1ccccn1)c1ccc(N/N=C/c2ccccn2)cc1 | -0.6 | 72.3* | 44.4 | 0.3
O=C(CSc1ncccc1-c1nc2ccccc2[nH]1)NCc1ccco1 | 3.0 | 5.8 | 2.2 | 0.9
Cc1cc2nc(-c3cccnc3SCC(=O)NCc3ccco3)[nH]c2cc1C | 61.5* | . | . | .
O=C(Nc1ccc2nc(-c3ccco3)[nH]c2c1)c1cccs1 | 55.4* | 76.6* | 26.4 | 0.2
CC(C)Cc1nc2oc3c(Cl)ncnc3c2c2c1CCC2 | 85.4* | -4.3 | 45.4 | 1
O=C1Nc2ccccc2N(C(=O)c2ccc(-c3ccccc3)cc2)C1c1nc2ccccc2[nH]1 (configuration not stated) | 73.6* | . | . | .
Cc1cc2[nH]c3c4ccccc4nc(C)c3c2cc1C | 82.7* | . | . | .
CCn1c(SCC(=O)Nc2cccc(S(=O)(=O)N(C)c3ccccc3)c2)nnc1C1CC1 | -6.8 | . | . | .
Cc1ccc(/C=C/C(=O)Nn2cnnc2)cc1 | 5.8 | 41.2 | 1.4 | 0.6
SMILES | TRAIL sens C8 | FLuc inh counter | PPC-1+TRAIL kill | FLuc act counter
CN1CCN(Cc2nc3ccccc3c(=O)n2Cc2nc(-c3ccc4ccccc4c3)cs2)CC1 | 77.2*! | -3.7 | -3.1 | 1
CCCC[n+]1ccn(C2=C([O-])c3ccccc3C(=O)/C2=N\S(=O)(=O)c2ccccc2)c1 | 51.2* | -3.2 | -0.4 | 1
Cc1cc(C2=NNC(=NC3CC3)SC2)c(C)n1-c1ccccc1F | 94.5* | 95.5* | 63.9* | 0
O=C(Nc1ccc(NC(=O)C2CCCCC2)cn1)c1ccco1 | 70.4* | 86.1* | 57.9* | 0.1
O=C(O)/C=C/C(=O)NNc1ncnc2ccccc12 | -3.8 | . | 27.8 | .
O=C(Cn1ncc(Cl)c(Cl)c1=O)c1ccc2c(c1)OCCO2 | 88.8* | . | . | .
CC(=O)c1cccc(NC(=O)Nc2ccc(C(=O)N3CCCC3)cc2)c1 | 24.6 | 60.8* | 19.5 | 0.4
CC(=O)c1sc(NC(=O)C2COc3ccccc3O2)nc1C (configuration not stated) | -11.1 | 59.9* | . | 0.4
